From ChEMBL document CHEMBL3632513, “Synthesis of donepezil-based multifunctional agents for the treatment of Alzheimer's disease” (Bioorg Med Chem Lett, 2015)
≈ marks a conversion by molar mass, not a printed value. Calls of active or inactive are those of the source. The rule behind the calls is not given here.

Legend:
[1] = molecular target: Cholinesterase (Equus caballus) (UniProt P81908); assay: Mixed-type of inhibition in equine BuChE at 10 to 40 uM by Lineweaver-Burk plot method
[2] = molecular target: Amyloid-beta precursor protein (Homo sapiens) (UniProt P05067); assay: Inhibition of self-induced amyloid beta (1-42) aggregation (unknown origin) at 25 uM after 48 hrs by thioflavin T fluorescence method
Sequence of Amyloid-beta precursor protein (Homo sapiens) (P05067 whole entry): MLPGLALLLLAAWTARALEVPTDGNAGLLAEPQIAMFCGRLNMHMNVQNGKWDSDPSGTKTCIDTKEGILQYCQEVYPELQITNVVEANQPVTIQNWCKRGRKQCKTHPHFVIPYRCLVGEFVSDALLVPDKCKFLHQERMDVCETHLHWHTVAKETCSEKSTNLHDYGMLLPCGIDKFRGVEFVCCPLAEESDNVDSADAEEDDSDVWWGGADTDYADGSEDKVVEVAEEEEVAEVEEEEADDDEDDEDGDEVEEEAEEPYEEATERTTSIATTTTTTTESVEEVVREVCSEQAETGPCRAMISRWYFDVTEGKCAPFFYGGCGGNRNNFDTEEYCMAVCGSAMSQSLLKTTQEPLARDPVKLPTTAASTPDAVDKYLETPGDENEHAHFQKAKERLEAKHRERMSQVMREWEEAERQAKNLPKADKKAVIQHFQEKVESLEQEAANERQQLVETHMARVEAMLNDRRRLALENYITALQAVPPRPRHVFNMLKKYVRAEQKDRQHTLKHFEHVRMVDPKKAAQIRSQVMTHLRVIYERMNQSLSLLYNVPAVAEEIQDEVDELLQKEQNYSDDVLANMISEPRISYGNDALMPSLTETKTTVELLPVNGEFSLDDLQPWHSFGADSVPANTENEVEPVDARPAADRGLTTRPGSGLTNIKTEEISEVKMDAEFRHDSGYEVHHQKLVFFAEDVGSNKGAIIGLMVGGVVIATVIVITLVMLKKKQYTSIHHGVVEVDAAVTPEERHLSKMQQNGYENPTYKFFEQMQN
Summary of the method: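 Thioflavin T fluorometric assay of self-induced Aβ1–42 aggregation, with test compounds and the curcumin reference each at 25. Results are reported as percent inhibition of aggregation.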

[3] = Selectivity ratio of IC50 for equine BuChE to IC50 for electric eel AChE
Summary of the method: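 Both IC50 values come from Ellman's method, using AChE from electric eel and BuChE from equine serum. Selectivity for AChE is calculated as IC50(BuChE)/IC50(AChE).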

Acetylcholinesterase = Acetylcholinesterase (Electrophorus electricus, UniProt O42275); assay: Inhibition of electric eel AChE using acetylthiocholine iodide as substrate preincubated for 15 mins by Ellman's method
Sequence of Acetylcholinesterase (O42275 whole entry): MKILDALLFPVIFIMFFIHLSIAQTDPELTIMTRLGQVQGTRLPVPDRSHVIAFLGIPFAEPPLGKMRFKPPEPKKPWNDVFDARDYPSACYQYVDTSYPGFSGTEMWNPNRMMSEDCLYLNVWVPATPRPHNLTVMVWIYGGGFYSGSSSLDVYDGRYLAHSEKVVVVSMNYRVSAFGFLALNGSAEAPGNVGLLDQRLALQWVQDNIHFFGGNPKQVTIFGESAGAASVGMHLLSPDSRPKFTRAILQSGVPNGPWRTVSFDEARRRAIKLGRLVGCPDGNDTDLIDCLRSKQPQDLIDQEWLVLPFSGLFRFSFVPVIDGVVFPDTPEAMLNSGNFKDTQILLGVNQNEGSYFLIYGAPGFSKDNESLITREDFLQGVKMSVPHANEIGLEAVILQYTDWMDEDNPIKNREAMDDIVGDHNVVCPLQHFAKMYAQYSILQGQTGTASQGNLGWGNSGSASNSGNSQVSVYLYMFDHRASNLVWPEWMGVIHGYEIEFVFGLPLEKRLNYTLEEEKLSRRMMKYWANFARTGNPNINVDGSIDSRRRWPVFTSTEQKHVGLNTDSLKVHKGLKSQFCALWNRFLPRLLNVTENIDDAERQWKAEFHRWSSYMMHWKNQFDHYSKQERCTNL

[4] = Antioxidant activity assessed as DPPH scavenging activity at 10 to 60 ug/ml after 30 mins
[5] = Metal chelating activity of the compound assessed as Zn2+ complex formation after 20 mins by UV-vis spectrophotometry; type: physicochemical
[6] = Lipophilicity, log P of the compound by […]; type: physicochemical; details: octanol/water
[7] = molecular target: Cholinesterase (Equus caballus) (UniProt P81908); assay: Non-competitive inhibition in equine BuChE at 10 to 40 uM by Lineweaver-Burk plot method
Cholinesterase = Cholinesterase (Equus caballus, UniProt P81908); assay: Inhibition of equine serum BuChE using butyrylthiocholine iodide as substrate preincubated for 15 mins by Ellman's method
Sequence of Cholinesterase (P81908 whole entry): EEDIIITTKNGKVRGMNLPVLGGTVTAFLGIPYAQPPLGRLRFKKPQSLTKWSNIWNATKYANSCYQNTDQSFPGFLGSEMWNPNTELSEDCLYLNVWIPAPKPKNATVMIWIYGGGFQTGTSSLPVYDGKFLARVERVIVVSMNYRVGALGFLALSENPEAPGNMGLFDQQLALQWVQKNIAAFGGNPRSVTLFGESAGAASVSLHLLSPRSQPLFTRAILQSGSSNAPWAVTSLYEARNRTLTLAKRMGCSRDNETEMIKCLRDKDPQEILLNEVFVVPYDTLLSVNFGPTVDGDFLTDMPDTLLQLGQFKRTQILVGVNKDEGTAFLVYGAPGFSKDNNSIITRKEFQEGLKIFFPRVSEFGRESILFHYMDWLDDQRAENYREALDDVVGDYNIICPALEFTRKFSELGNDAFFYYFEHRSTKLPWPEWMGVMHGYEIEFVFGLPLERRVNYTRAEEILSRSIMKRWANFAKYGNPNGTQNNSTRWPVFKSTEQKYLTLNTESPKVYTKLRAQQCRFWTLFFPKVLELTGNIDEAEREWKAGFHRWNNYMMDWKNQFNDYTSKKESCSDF

[8] = molecular target: Acetylcholinesterase (Electrophorus electricus) (UniProt O42275); assay: Mixed-type of inhibition in electric eel AChE at 0.5 to 2 uM by Lineweaver-Burk plot method
Sequence of Acetylcholinesterase (Electrophorus electricus) (O42275 24-633 limits assumed): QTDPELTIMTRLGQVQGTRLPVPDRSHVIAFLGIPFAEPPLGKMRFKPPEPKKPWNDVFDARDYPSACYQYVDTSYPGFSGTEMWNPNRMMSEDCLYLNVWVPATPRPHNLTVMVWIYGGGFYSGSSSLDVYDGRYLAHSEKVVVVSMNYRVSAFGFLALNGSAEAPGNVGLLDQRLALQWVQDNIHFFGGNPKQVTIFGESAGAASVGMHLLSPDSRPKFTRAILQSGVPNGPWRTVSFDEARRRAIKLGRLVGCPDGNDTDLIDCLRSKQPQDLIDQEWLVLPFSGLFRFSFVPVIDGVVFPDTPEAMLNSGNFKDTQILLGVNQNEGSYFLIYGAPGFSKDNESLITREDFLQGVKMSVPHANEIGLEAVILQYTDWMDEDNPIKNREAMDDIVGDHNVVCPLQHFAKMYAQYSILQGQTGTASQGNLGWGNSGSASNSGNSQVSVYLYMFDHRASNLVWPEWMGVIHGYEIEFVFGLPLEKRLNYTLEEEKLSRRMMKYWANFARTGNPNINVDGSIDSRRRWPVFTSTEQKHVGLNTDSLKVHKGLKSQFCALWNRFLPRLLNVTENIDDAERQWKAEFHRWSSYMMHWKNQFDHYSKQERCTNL

Sequence of Cholinesterase (Equus caballus) (P81908 whole entry): as the sequence (P81908 whole entry) above

Compound	inhibition [1]	inhibition [2]	Ratio IC50 [3]	IC50 (Acetylcholinesterase)	IC50 [4]	Activity [5]	logP [6]	inhibition [7]	IC50 (Cholinesterase)	inhibition [8]
COc1cccc(NC(=O)C2Cc3cc(OC)c(OC)cc3C2=O)c1 (centres undefined)	Active	30.2%	3.9	540 nM	38.94 µg/mL (≈ 114 µM)	Active	2.08	Active	2100 nM	–
COc1cc2c(cc1OC)C(=O)C(C(=O)Nc1ccccc1F)C2 (centres undefined)	–	55.3%	40.1	80 nM	75.68 µg/mL (≈ 230 µM)	Active	2.36	–	3210 nM	Active
CCOc1ccccc1NC(=O)C1Cc2cc(OC)c(OC)cc2C1=O (centres undefined)	–	38.1%	8.6	770 nM	63.67 µg/mL (≈ 179 µM)	–	2.42	–	6620 nM	–
CCc1ccc(NC(=O)C2Cc3cc(OC)c(OC)cc3C2=O)cc1 (centres undefined)	–	32.1%	4.6	650 nM	76.15 µg/mL (≈ 224 µM)	–	3.11	–	2960 nM	–
CCc1ccccc1NC(=O)C1Cc2cc(OC)c(OC)cc2C1=O (centres undefined)	–	21.8%	7.3	860 nM	55 µg/mL (≈ 162 µM)	–	3.11	–	6290 nM	–
COc1ccc(NC(=O)C2Cc3cc(OC)c(OC)cc3C2=O)cc1 (centres undefined)	–	34.5%	5.5	530 nM	49.47 µg/mL (≈ 145 µM)	–	2.08	–	2900 nM	–
COc1cc2c(cc1OC)C(=O)C(C(=O)Nc1ccc(Cl)cc1)C2 (centres undefined)	–	38.2%	8.8	500 nM	56.76 µg/mL (≈ 164 µM)	–	2.76	–	4400 nM	–
COc1cc2c(cc1OC)C(=O)C(C(=O)Nc1cccc(F)c1)C2 (centres undefined)	–	38.7%	9.1	247 nM	58.11 µg/mL (≈ 176 µM)	–	2.36	–	2250 nM	–
COc1cc2c(cc1OC)C(=O)C(C(=O)Nc1ccc(Br)cc1)C2 (centres undefined)	–	47.6%	26.1	140 nM	72.14 µg/mL (≈ 185 µM)	–	3.03	–	3660 nM	–
CCOc1ccc(NC(=O)C2Cc3cc(OC)c(OC)cc3C2=O)cc1 (centres undefined)	–	40.8%	4.5	580 nM	48.16 µg/mL (≈ 136 µM)	–	2.42	–	2610 nM	–
COc1cc2c(cc1OC)C(=O)C(C(=O)Nc1cccc(Br)c1)C2 (centres undefined)	–	31.9%	7.4	330 nM	58.88 µg/mL (≈ 151 µM)	–	3.03	–	2430 nM	–
COc1ccccc1NC(=O)C1Cc2cc(OC)c(OC)cc2C1=O (centres undefined)	–	25.6%	6.9	700 nM	45.76 µg/mL (≈ 134 µM)	–	2.08	–	4810 nM	–
COc1cc2c(cc1OC)C(=O)C(C(=O)Nc1ccccc1Cl)C2 (centres undefined)	–	40.4%	23.7	300 nM	65.92 µg/mL (≈ 191 µM)	–	2.76	–	7100 nM	–
COc1cc2c(cc1OC)C(=O)C(C(=O)Nc1ccccc1C)C2 (centres undefined)	–	40.3%	8.5	360 nM	43.74 µg/mL (≈ 134 µM)	–	2.69	–	3060 nM	–
CCOc1cccc(NC(=O)C2Cc3cc(OC)c(OC)cc3C2=O)c1 (centres undefined)	–	28.3%	5	780 nM	44.89 µg/mL (≈ 126 µM)	–	2.42	–	3870 nM	–
Cc1c(C)c2c(c(C)c1O)CC[C@@](C)(CCC[C@H](C)CCC[C@H](C)CCCC(C)C)O2 [ALPHA-TOCOPHEROL]	–	–	–	–	31.74 µg/mL (≈ 73.7 µM)	–	–	–	–	–
CCc1cccc(NC(=O)C2Cc3cc(OC)c(OC)cc3C2=O)c1 (centres undefined)	–	27.4%	4.4	670 nM	64.11 µg/mL (≈ 189 µM)	–	3.11	–	2980 nM	–
COc1cc2c(cc1OC)C(=O)C(C(=O)Nc1ccccc1Br)C2 (centres undefined)	–	52.8%	28.3	120 nM	65.44 µg/mL (≈ 168 µM)	–	3.03	–	3400 nM	–
COc1cc2c(cc1OC)C(=O)C(C(=O)Nc1cccc(Cl)c1)C2 (centres undefined)	–	37.4%	4.8	470 nM	76.32 µg/mL (≈ 221 µM)	–	2.76	–	2240 nM	–
Cc1c(C)c2c(c(C)c1O)CCC(C)(C(=O)O)O2 (centres undefined) [TROLOX]	–	–	–	–	20.87 µg/mL (≈ 83.4 µM)	–	–	–	–	–
COc1cc2c(cc1OC)C(=O)C(C(=O)Nc1ccccc1)C2 (centres undefined)	–	14.3%	3.4	920 nM	61.28 µg/mL (≈ 197 µM)	–	2.2	–	3150 nM	–
COc1cc2c(cc1OC)C(=O)C(C(=O)Nc1ccc(C)cc1)C2 (centres undefined)	–	26.8%	3.2	840 nM	67.82 µg/mL (≈ 208 µM)	–	2.69	–	2500 nM	–
COc1cc2c(cc1OC)C(=O)C(C(=O)Nc1ccc(F)cc1)C2 (centres undefined)	–	45.4%	24.1	110 nM	54.96 µg/mL (≈ 167 µM)	–	2.36	–	2650 nM	–
COc1cc2c(cc1OC)C(=O)C(C(=O)Nc1cccc(C)c1)C2 (centres undefined)	–	19.1%	2.9	770 nM	55.83 µg/mL (≈ 172 µM)	–	2.69	–	2240 nM	–
